TNF necrop inh – blocks TNF-alpha induced death of Jurkat FADD-/- cells; Jurkat FADD-/- TNF necroptosis rescue, ATP luminescence, 24 h; 0 = TNF only, 100 = no-TNF cells; activation (protection from cell death), % at 10 µM; hit rate 0.068% among 220,000; AID 463075;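 active means activation, meaning protection from cell death, of at least 50% relative to plate controls; inactive means activation below 50%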;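 further: necroptosis triggered by 40 ng/mL TNF-alpha added together with compound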
RanGTP-Impb inh – disruptors of Ran-importin-beta complex formation – biochemical, FRET, CFP-Ran, YFP-importin-beta, homogeneous, primary screen; hit rate 1.1% among 300,000; inhibition, % (no concentration beside the values); cell-free CFP-Ran/YFP-importin-beta FRET ratio;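 active means more than half of the replicate wells show a fall in the fluorescence ratio signal beyond about 16%, limit read from the data, passing the limit was not always enough; inconclusive means exactly half of the replicate wells pass the set limit; inactive means fewer than half of replicates pass the limit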
Runt-CBFb FRET – Runt domain-CBFb interaction inhibition | Cerulean-Runt/Venus-CBFb FRET ratio 530/480, 1 h | AID 1496 | hit rate 0.46% among 220,000 | inhibition, % at 20 µM;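 active means inhibition over about 50% at 20 µM in the single-dose screen, limit read from the data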
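Assay system: Cerulean-Runt domain fusion protein, energy donor; Signal: fluorescence energy transfer, 422 nm excitation, 530/480 nm emission; Timing: 1 h compound exposure, room temperature; Control set: unlabeled CBFb; Medium: Tris buffer pH 7.5 with salts and BSA; Compound: single test concentration of 20 µM, 1% DMSO final; Probe or stimulus: Venus-CBFb 100 nM.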
Hck Nef HTS – blocks Nef-activated human Hck kinase | P08631 | Recombinant Hck-YEEI plus Nef, Z-Lyte FRET kinase assay | inhibition, % at 20 µM | hit rate 0.68% among 220,000 | AID 463187;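 active means Hck-Nef kinase inhibition above about 50%, limit read from the data; inactive means inhibition below that limit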
Target sequence (P08631 whole entry, looked up): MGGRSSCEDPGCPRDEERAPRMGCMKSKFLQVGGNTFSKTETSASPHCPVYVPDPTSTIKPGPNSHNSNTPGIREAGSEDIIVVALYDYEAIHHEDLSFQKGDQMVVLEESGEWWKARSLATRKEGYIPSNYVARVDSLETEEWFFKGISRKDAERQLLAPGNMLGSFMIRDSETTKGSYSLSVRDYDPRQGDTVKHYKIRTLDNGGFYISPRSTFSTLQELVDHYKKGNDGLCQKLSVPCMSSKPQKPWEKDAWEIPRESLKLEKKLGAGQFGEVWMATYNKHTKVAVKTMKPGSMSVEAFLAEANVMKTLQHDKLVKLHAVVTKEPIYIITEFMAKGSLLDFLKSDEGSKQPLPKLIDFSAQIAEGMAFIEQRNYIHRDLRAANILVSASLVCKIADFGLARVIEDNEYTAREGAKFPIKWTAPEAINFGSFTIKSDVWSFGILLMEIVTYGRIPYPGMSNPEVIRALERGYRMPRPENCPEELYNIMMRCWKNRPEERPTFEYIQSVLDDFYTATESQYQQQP
Runt-SMMHC FRET – Runt domain-CBFb-SMMHC interaction inhibition. inhibition, % at 20 µM. AID 1434. Cerulean-Runt/Venus-CBFb-SMMHC FRET ratio 530/480, 1 h. hit rate 0.74% among 220,000. Q01196+Q13951;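 active means mean inhibition across duplicate retests at 20 µM reaching about 50%, limit read from the data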;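 further: inhibitors lower the FRET ratio by blocking Runt binding to CBFb-SMMHC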
zVAD death inh – blocks zVAD induced death of L929 cells | L929 zVAD necroptosis rescue, ATP luminescence, 24 h; with zVAD 60 µM | viability rescue, % at 10 µM | hit rate 0.38% among 220,000 | AID 1377;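 active means activation, scaled between plate controls, above about 75%, limit read from the data; inactive means activation under that limit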
Hck Nef conf – Hck-Nef kinase inhibition, confirmation | Recombinant Hck-YEEI:Nef, Z-Lyte FRET kinase assay | AID 463188 | hit rate 28% among 1,300 | calls only at 10 µM | shares compounds with Hck Nef HTS;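 active means average inhibition of at least 50%, with Z-scores no higher than 3 in both the phospho-tyrosine peptide and fluorescence counterscreens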
Numbers stand for hits; - = inactive; ? = inconclusive; . = no result given; + = active, no number. Shown are actives, neighbours in structure and some others; about 2.1% of the full set was active somewhere.

SMILES	TNF necrop inh	RanGTP-Impb inh	Runt-CBFb FRET	Hck Nef HTS	Runt-SMMHC FRET	zVAD death inh	Hck Nef conf
COc1ccc(C(=O)n2cc(C(=O)c3cc(C)ccc3O)cn2)cc1OC	-	-	-	67.3	-	-	+
C[C@@H]1CN=C2N(CCNC(=O)CCC3CCCCC3)[C@H](Cc3ccc(O)cc3)CN21	-	-	-	-	-	-	.
Nc1c(C(=O)NCc2ccco2)c2nc3ccccc3nc2n1CCc1ccccc1F	-	50.2	-	-	.	-	.
COc1ccc2nc(SCC(=O)N3CCCCC3)c(C#N)cc2c1	-	-	-	-	-	-	.
C[C@@H]1C[C@@H]2OC(=O)[C@]3(C)[C@H]2[C@@H](OC3(C)O)[C@]2(C)C(=O)C=C[C@H]12 (stereo partly specified)	-	-	-	-	-	-	.
CCOC(=O)c1[nH]c2ccccc2c1NC(=S)Nc1cccc(C)c1	-	-	-	-	-	-	.
CCOC(=O)c1ccc(NC(=O)c2cn(CCC#N)nc2-c2ccc3c(c2)OCCO3)cc1	-	-	-	-	-	-	.
CC(=O)N1CC=C2C(C#N)=C(N)C(C#N)(C#N)[C@H](c3ccoc3)[C@H]2C1	-	-	-	-	-	-	.
CC(C)(C)NS(=O)(=O)c1ccc(CCC(=O)N2CCOCC2)cc1	-	35	-	-	-	-	.
Cc1cc2c(s1)c1cnn(CC(=O)NCCc3ccccc3)c(=O)c1n2C	-	-	-	75.9	-	-	-
CN1CCN(C=Nc2nc3ccccc3nc2N2CCCC2)CC1	-	?	-	-	-	-	.
CC(C)C(=O)n1nc(-c2cccnc2)nc1NCc1ccc(F)cc1	-	-	-	-	-	-	.
COc1ccc(NC(=O)CN2C(=O)NC(c3ccccc3)(c3ccccc3)C2=O)cc1	.	-	.	.	.	.	.
Cc1ccc(C)c(NC(=O)c2cnn3ccccc23)c1	-	-	-	67	-	85	+
COc1ccc(C2C(C#N)=C(N)Oc3cc(C)[nH]c(=O)c32)cc1OC (stereo unspecified)	-	-	-	-	-	-	.
CC1CCc2sc(C(=O)N=Nc3c(O)[nH]c4ccccc34)cc2C1 (stereo unspecified)	-	-	-	-	-	-	.
Cc1sc2ncnc(SCC(=O)Nc3nc(-c4ccc(F)c(F)c4)cs3)c2c1C	-	-	-	117	-	-	-
CCOc1ccc(Nc2cc(C)nc(N3CCOCC3)n2)cc1	-	?	-	-	-	-	.
CN(Cc1ccon1)Cc1cn(C)nc1-c1cccc(Cl)c1	-	-	-	-	-	-	.
O=C(Oc1ccc(-c2cnc3ccccc3n2)cc1)c1cc([N+](=O)[O-])ccc1Cl	-	-	-	52.7	-	-	+
COCCCNC(=O)CN(CCc1ccccc1)S(=O)(=O)c1ccc(C)cc1	-	-	-	-	-	-	.
O=C1C(=O)N(CCN2CCOCC2)C(c2cccnc2)/C1=C(/O)c1ccccc1 (stereo unspecified)	-	-	.	-	.	-	.
Cc1ccc(OCCCC(=O)Nc2nccs2)cc1	-	-	-	-	-	-	.
O=C(CN(Cc1cccs1)C(=O)CNS(=O)(=O)c1ccc(Cl)cc1)NCC1CCCO1 (stereo unspecified)	-	-	-	53	-	-	-
O=C(Cc1ccccc1)Nc1c[nH]c(=O)[nH]c1=O	-	-	-	-	-	-	.
SMILES	TNF necrop inh	RanGTP-Impb inh	Runt-CBFb FRET	Hck Nef HTS	Runt-SMMHC FRET	zVAD death inh	Hck Nef conf
c1ccc(-c2oc3ncnc(NCCN4CCOCC4)c3c2-c2ccccc2)cc1	-	-	-	83.1	-	-	+
CN1C(N)=NC(=O)/C1=C/c1ccccc1F	-	31	-	-	-	-	.
CC1=CC(=O)c2c(O)ccc(O)c2C1=O	-	.	-	60	-	-	+
Cc1cc(C)c2c(N)c3ccccc3nc2n1	-	135	-	53	78	-	-
O=C(CSc1nc(-c2ccc(F)cc2)nc2c1Cc1ccccc1O2)Nc1ccc(C(=O)O)cc1	-	.	-	145	-	-	+
Cc1cc(C2=NNC(=Nc3ccc(S(=O)(=O)N4CCOCC4)cc3)SC2)c(C)n1C	-	-	-	63	-	-	-
COc1ccc(CN=Cc2c(O)[nH]c3ccccc23)cc1	-	-	-	-	-	-	.
FC(F)(F)c1cc(-c2cccs2)nc2cc(-c3ccccc3)nn12	-	46.2	-	-	-	-	.
CC1(c2ccccc2)CC(C)(C)N2C(=O)/C(=C3\SC(=S)NC3=O)c3cccc1c32 (stereo unspecified)	-	-	-	94	-	-	+
COc1cc(/C=C(\C#N)C(=O)NC(C)C)cc(Cl)c1O	-	-	-	-	63	-	.
CC(=O)Nc1ccc(C(=O)N(C)c2ccccc2)cc1	-	-	-	-	-	-	.
CNC(=O)c1ccsc1NC(=O)C1CCCN1S(=O)(=O)c1cccs1 (stereo unspecified)	.	-	.	.	.	.	.
Cc1ccc(NC(=O)CN2C(=O)c3ccccc3C2=O)nc1	-	-	-	-	-	-	.
Cc1ccc(C(=O)Nn2c(N)c(S(=O)(=O)c3ccc(C)cc3)c3nc4ccccc4nc32)cc1	-	-	-	-	-	-	.
N#C/C(=C\c1c(Cl)cccc1Cl)c1nc2ccccc2[nH]1	-	-	-	-	-	-	.
Cc1ccc(-c2cn3nc(-c4ccccc4)c(-c4ccccc4)nc3n2)cc1	-	90	-	-	-	-	.
CCOc1ccc(S(=O)(=O)N2CCCCC2)c(C)c1C	-	-	-	82.8	-	-	-
N#Cc1c(-c2ccco2)nc(SCC(=O)Nc2cccc(Cl)c2)[nH]c1=O	-	-	-	56	-	-	+
Cc1ccccc1C(=O)Nc1nc(-c2cccnc2)cs1	-	-	-	51	-	-	+
CC(C)n1cnc2cc(NC(=O)c3ccco3)ccc21	.	-	.	.	.	.	.
COc1ccccc1NC(=O)C/C(C)=N/NC(=O)COc1c(Br)cc(Br)cc1OC	-	-	-	-	-	-	.
CCc1cc2c(C)cc(=O)oc2cc1OC(=O)C1CCCN1C(=O)OC(C)(C)C (stereo unspecified)	-	-	-	75	75	-	-
COc1ccc(NC2SC(=O)N(C)C2=O)cc1 (stereo unspecified)	-	-	.	-	.	-	.
Nc1nn2cc(-c3ccccc3)nc2c2ccccc12	-	-	-	50	-	-	+
Cc1cc(C)c2c(N)c(-c3nc4ccccc4[nH]3)sc2n1	-	21	-	-	-	-	.
COc1cc2cccc(OC)c(=O)c2c(O)c1OC	-	-	-	-	-	-	.
